Assay results from ChEMBL document CHEMBL5303300, “EUbOPEN Chemogenomics Library - Multiplex” (2023).
Several values for one entry are separate records, joined by “and”; a condition that tells them apart may be missing. Equal values may be shown once.

Test system: Fibroblast
Test: Multiplex assay against human fibroblast
Format: toxicity, cell-based
Conditions: number of replicates 2
Procedure, shortened: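 Values for tubulin, mitochondrial-mass and membrane-permeability phenotypes are per cents of cells with healthy nuclei. These cells were identified by CellPathfinder machine-learning gating of live cells that had been stained at seeding with Hoechst33342, BioTracker Green Microtubule Cytoskeleton Dye, MitoTracker Red and Annexin V Alexa Fluor 680 and imaged on a CQ1 microscope at 37°C and 5% CO2 after compound addition. The gating first set Hoechst high-intensity objects apart from normal cells, then split normal cells into healthy, pyknosed or fragmented nuclei, and pyknosed cells into mitotic or apoptotic.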

[1] = 12 h, 1 µM, compound concentration 1 uM
[2] = 12 h, 10 µM, compound concentration 10 uM
[3] = 24 h, 1 µM, compound concentration 1 uM
[4] = 24 h, 10 µM, compound concentration 10 uM
[5] = 48 h, 1 µM, compound concentration 1 uM
[6] = 48 h, 10 µM, compound concentration 10 uM

With Cc1cccc(S(=O)(=O)N(C)[C@H](C)CCN2CCC(C)CC2)c1.Cl the “Population Apoptotic (%)” value [1] was 34% and 44%, the “Population Fragmented Nuclei (%)” value [1] was 11% and 9% and the “Population Healthy Nuclei (%)” value [1] was 67% and 73%. For the same molecule, the “Population Hoechst High Intensity Objects (%)” value [1] was 0%, the “Population Membrane Permeable-Phenotype (%)” value [1] was 8% and 4% and the “Population Mitochondria Different-Phenotype (%)” value [1] was 1% and 3%. For the same molecule, the “Population Mitotic Cells (%)” value [1] was 65% and 55%, the “Population Normal (%)” value [1] was 100% and the “Population Pyknosed Nuclei (%)” value [1] was 20% and 17%. For the same molecule, the “Population Tubulin-Different-Phenotype (%)” value [1] was 16% and 10%, the “Total Cell Count” value [1] was 140 and 163 and the “Population Apoptotic (%)” value [2] was 42% and 46%. The “Population Fragmented Nuclei (%)” value [2] was 16% and 8%, the “Population Healthy Nuclei (%)” value [2] was 70% and 80% and the “Population Hoechst High Intensity Objects (%)” value [2] was 0%. The “Population Membrane Permeable-Phenotype (%)” value [2] was 6% and 4%, the “Population Mitochondria Different-Phenotype (%)” value [2] was 2% and 1% and the “Population Mitotic Cells (%)” value [2] was 57% and 53%. For the same molecule, the “Population Normal (%)” value [2] was 100%, the “Population Pyknosed Nuclei (%)” value [2] was 13% and 10% and the “Population Tubulin-Different-Phenotype (%)” value [2] was 35% and 13%. For the same molecule, the “Total Cell Count” value [2] was 187 and 145, the “Population Apoptotic (%)” value [3] was 50% and 54% and the “Population Fragmented Nuclei (%)” value [3] was 16% and 13%. The “Population Healthy Nuclei (%)” value [3] was 61% and 71%, the “Population Hoechst High Intensity Objects (%)” value [3] was 1% and 0% and the “Population Membrane Permeable-Phenotype (%)” value [3] was 8% and 2%. For the same molecule, the “Population Mitochondria Different-Phenotype (%)” value [3] was 1% and 0%, the “Population Mitotic Cells (%)” value [3] was 50% and 45% and the “Population Normal (%)” value [3] was 98% and 100%. For the same molecule, the “Population Pyknosed Nuclei (%)” value [3] was 22% and 15%, the “Population Tubulin-Different-Phenotype (%)” value [3] was 14% and 9% and the “Total Cell Count” value [3] was 144 and 156. The “Population Apoptotic (%)” value [4] was 50% and 53%, the “Population Fragmented Nuclei (%)” value [4] was 13% and 9% and the “Population Healthy Nuclei (%)” value [4] was 76% and 81%. For the same molecule, the “Population Hoechst High Intensity Objects (%)” value [4] was 0%, the “Population Membrane Permeable-Phenotype (%)” value [4] was 6% and 1% and the “Population Mitochondria Different-Phenotype (%)” value [4] was 2% and 0%. For the same molecule, the “Population Mitotic Cells (%)” value [4] was 50% and 46%, the “Population Normal (%)” value [4] was 100% and the “Population Pyknosed Nuclei (%)” value [4] was 10% and 9%. For the same molecule, the “Total Cell Count” value [4] was 177 and 144, the “Population Apoptotic (%)” value [5] was 58% and 73% and the “Population Fragmented Nuclei (%)” value [5] was 15%. For the same molecule, the “Population Healthy Nuclei (%)” value [5] was 63% and 72%, the “Population Hoechst High Intensity Objects (%)” value [5] was 0% and the “Population Membrane Permeable-Phenotype (%)” value [5] was 4% and 1%. For the same molecule, the “Population Mitochondria Different-Phenotype (%)” value [5] was 2% and 0%, the “Population Mitotic Cells (%)” value [5] was 41% and 26% and the “Population Normal (%)” value [5] was 100%. The “Population Pyknosed Nuclei (%)” value [5] was 20% and 11%, the “Total Cell Count” value [5] was 139 and 160 and the “Population Apoptotic (%)” value [6] was 54% and 72%. For the same molecule, the “Population Fragmented Nuclei (%)” value [6] was 20% and 11%, the “Population Healthy Nuclei (%)” value [6] was 74% and 81% and the “Population Hoechst High Intensity Objects (%)” value [6] was 0%. For the same molecule, the “Population Membrane Permeable-Phenotype (%)” value [6] was 2%, the “Population Mitochondria Different-Phenotype (%)” value [6] was 0% and the “Population Mitotic Cells (%)” value [6] was 45% and 27%. The “Population Normal (%)” value [6] was 100%, the “Population Pyknosed Nuclei (%)” value [6] was 5% and 7% and the “Total Cell Count” value [6] was 185 and 152.
N=C(N)NCCC[C@H](NC(=O)COCC(c1ccccc1)c1ccccc1)C(=O)O.O=C(O)C(F)(F)F was tested, and the “Population Apoptotic (%)” value [1] was 42% and 45%, the “Population Fragmented Nuclei (%)” value [1] was 6% and 9% and the “Population Healthy Nuclei (%)” value [1] was 71% and 75%. For the same molecule, the “Population Hoechst High Intensity Objects (%)” value [1] was 0%, the “Population Membrane Permeable-Phenotype (%)” value [1] was 5% and 3% and the “Population Mitochondria Different-Phenotype (%)” value [1] was 0% and 4%. For the same molecule, the “Population Mitotic Cells (%)” value [1] was 57% and 54%, the “Population Normal (%)” value [1] was 100% and the “Population Pyknosed Nuclei (%)” value [1] was 22% and 14%. For the same molecule, the “Population Tubulin-Different-Phenotype (%)” value [1] was 17% and 12%, the “Total Cell Count” value [1] was 172 and 221 and the “Population Apoptotic (%)” value [2] was 38% and 55%. The “Population Fragmented Nuclei (%)” value [2] was 9% and 10%, the “Population Healthy Nuclei (%)” value [2] was 79% and 71% and the “Population Hoechst High Intensity Objects (%)” value [2] was 0%. For the same molecule, the “Population Membrane Permeable-Phenotype (%)” value [2] was 8% and 4%, the “Population Mitochondria Different-Phenotype (%)” value [2] was 0% and the “Population Mitotic Cells (%)” value [2] was 61% and 44%. For the same molecule, the “Population Normal (%)” value [2] was 100%, the “Population Pyknosed Nuclei (%)” value [2] was 11% and 18% and the “Population Tubulin-Different-Phenotype (%)” value [2] was 17% and 7%. For the same molecule, the “Total Cell Count” value [2] was 161 and 156, the “Population Apoptotic (%)” value [3] was 63% and 48% and the “Population Fragmented Nuclei (%)” value [3] was 11% and 14%. For the same molecule, the “Population Healthy Nuclei (%)” value [3] was 64% and 67%, the “Population Hoechst High Intensity Objects (%)” value [3] was 0% and the “Population Membrane Permeable-Phenotype (%)” value [3] was 2% and 4%. For the same molecule, the “Population Mitochondria Different-Phenotype (%)” value [3] was 0% and 3%, the “Population Mitotic Cells (%)” value [3] was 36% and 51% and the “Population Normal (%)” value [3] was 100%. The “Population Pyknosed Nuclei (%)” value [3] was 23% and 18%, the “Population Tubulin-Different-Phenotype (%)” value [3] was 11% and 9% and the “Total Cell Count” value [3] was 171 and 247. For the same molecule, the “Population Apoptotic (%)” value [4] was 40% and 57%, the “Population Fragmented Nuclei (%)” value [4] was 14% and 16% and the “Population Healthy Nuclei (%)” value [4] was 71% and 70%. For the same molecule, the “Population Hoechst High Intensity Objects (%)” value [4] was 0%, the “Population Membrane Permeable-Phenotype (%)” value [4] was 7% and the “Population Mitochondria Different-Phenotype (%)” value [4] was 1% and 0%. The “Population Mitotic Cells (%)” value [4] was 59% and 42%, the “Population Normal (%)” value [4] was 100% and the “Population Pyknosed Nuclei (%)” value [4] was 13%. The “Population Tubulin-Different-Phenotype (%)” value [4] was 16% and 11%, the “Total Cell Count” value [4] was 158 and 160 and the “Population Apoptotic (%)” value [5] was 69% and 74%. For the same molecule, the “Population Fragmented Nuclei (%)” value [5] was 15% and 18%, the “Population Healthy Nuclei (%)” value [5] was 65% and 68% and the “Population Hoechst High Intensity Objects (%)” value [5] was 0%. The “Population Membrane Permeable-Phenotype (%)” value [5] was 7% and 4%, the “Population Mitochondria Different-Phenotype (%)” value [5] was 0% and the “Population Mitotic Cells (%)” value [5] was 30% and 25%. The “Population Normal (%)” value [5] was 100%, the “Population Pyknosed Nuclei (%)” value [5] was 19% and 12% and the “Population Tubulin-Different-Phenotype (%)” value [5] was 12% and 5%. For the same molecule, the “Total Cell Count” value [5] was 172 and 253, the “Population Apoptotic (%)” value [6] was 61% and 94% and the “Population Fragmented Nuclei (%)” value [6] was 17% and 18%. For the same molecule, the “Population Healthy Nuclei (%)” value [6] was 70% and 71%, the “Population Hoechst High Intensity Objects (%)” value [6] was 0% and the “Population Membrane Permeable-Phenotype (%)” value [6] was 4% and 6%. For the same molecule, the “Population Mitochondria Different-Phenotype (%)” value [6] was 0%, the “Population Normal (%)” value [6] was 100% and the “Population Pyknosed Nuclei (%)” value [6] was 11% and 10%. The “Population Tubulin-Different-Phenotype (%)” value [6] was 8% and the “Total Cell Count” value [6] was 151 and 170.
